From ChEMBL document CHEMBL1143139, “Structure-activity studies on splitomicin derivatives as sirtuin inhibitors and computational prediction of binding mode” (J Med Chem, 2008)
Activity calls are given as the source filed them. No cut-off for these calls is given here.

Biological target: T1, NAD-dependent protein deacetylase sirtuin-2 (Homo sapiens, UniProt Q8IXJ6)
T1 sequence (Q8IXJ6 whole entry): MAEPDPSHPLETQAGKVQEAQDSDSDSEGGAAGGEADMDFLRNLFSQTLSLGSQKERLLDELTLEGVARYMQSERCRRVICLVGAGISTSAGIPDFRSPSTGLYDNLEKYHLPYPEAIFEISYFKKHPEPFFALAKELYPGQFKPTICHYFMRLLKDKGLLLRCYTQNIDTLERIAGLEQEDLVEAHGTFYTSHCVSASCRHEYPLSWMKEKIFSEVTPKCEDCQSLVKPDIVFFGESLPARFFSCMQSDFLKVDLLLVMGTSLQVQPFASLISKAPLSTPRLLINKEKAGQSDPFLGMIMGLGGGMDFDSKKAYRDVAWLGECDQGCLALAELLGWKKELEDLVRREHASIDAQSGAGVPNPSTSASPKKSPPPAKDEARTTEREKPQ
Experiment: Inhibition of human recombinant Sirt2 expressed in Escherichia coli BL21 by fluorescent deacetylase assay

| Compound | IC50 [µM] |
| --- | --- |
| O=C1CC(c2ccc(F)cc2)c2c(ccc3cc(Br)ccc23)O1 (stereo not drawn) | 7.9 |
| O=C1CC(c2ccccc2)c2c(ccc3cc(I)ccc23)O1 (stereo not drawn) | 19.5 |
| Cc1cccc(C2CC(=O)Oc3ccc4cc(C)ccc4c32)c1 (stereo not drawn) | 4.4 |
| Cc1ccc(C2CC(=O)Oc3ccc4cc(C)ccc4c32)cc1 (stereo not drawn) | 1.5 |
| Cc1ccc2c3c(ccc2c1)OC(=O)CC3c1cccc(C#N)c1 (stereo not drawn) | 3.1 |
| COc1cccc(C2CC(=O)Oc3ccc4cc(Br)ccc4c32)c1 (stereo not drawn) | 2.3 |
| O=C1CC(c2ccc(F)c(F)c2)c2c(ccc3cc(Br)ccc23)O1 (stereo not drawn) | 19.7 |
| O=C1CC(c2ccccc2)c2c(ccc3cc(Br)ccc23)N1 (stereo not drawn) | 6.4 |
| Cc1ccc(C2CC(=O)Oc3ccc4cc(Br)ccc4c32)cc1F (stereo not drawn) | 2 |
| Cc1ccc2c3c(ccc2c1)OC(=O)C[C@@H]3c1ccccc1 | 3.4 |
| Cc1ccc(C2CC(=O)Oc3ccc4cc(Br)ccc4c32)cc1 (stereo not drawn) | 1.5 |
| COc1ccc(C2CC(=O)Oc3ccc4cc(Br)ccc4c32)cc1 (stereo not drawn) | 5.4 |
| Cc1ccc2c3c(ccc2c1)OC(=O)CC3c1ccccc1 (stereo not drawn) | 10.6 |
| O=C1CC(c2cccc(F)c2)c2c(ccc3cc(Br)ccc23)O1 (stereo not drawn) | 3.2 |
| Cc1ccc2c3c(ccc2c1)OC(=O)CC3c1cccc(Br)c1 (stereo not drawn) | 9.8 |
| Cc1ccc2c3c(ccc2c1)OC(=O)CC3c1ccc(C)c(F)c1 (stereo not drawn) | 3.4 |
| O=C1CC(c2cccc(Br)c2)c2c(ccc3cc(Br)ccc23)O1 (stereo not drawn) | 10.1 |
| Cc1ccc2c3c(ccc2c1)OC(=O)CC3c1cccc(C(N)=O)c1 (stereo not drawn) | 20 |
| O=C1CC(c2ccccc2)c2c(ccc3cc(Br)ccc23)O1 (stereo not drawn) | 5.2 |
| Cc1ccc([C@H]2CC(=O)Oc3ccc4cc(C)ccc4c32)cc1 | 1 |
| Cc1ccc(C2CC(=O)Oc3ccc4cc(Br)ccc4c32)cc1Cl (stereo not drawn) | 2.3 |

Biological target: T2, NAD-dependent protein deacetylase sirtuin-2 (Homo sapiens) (UniProt Q8IXJ6)
T2 sequence (whole entry): T1 sequence (Q8IXJ6 whole entry)
Experiment: Inhibition of human recombinant Sirt2 expressed in Escherichia coli BL21 at 20 uM by fluorescent deacetylase assay
Outline: (§1)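 Full-length human Sirt2, N-terminal His6 tag, expressed in E. coli BL21 (IPTG 0.1 mM, 2 h). 60 µL reaction with fluorescent acetyl-lysine substrate ZMAL 10.5 µM, NAD+ 500 µM, inhibitor from DMSO stock, 4 h at 37 °C. Deacetylated product developed by tryptic digest; fluorescence at ex 390/em 460 nm. Inhibition calculated versus no-inhibitor control; at least duplicate.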

| Compound | inhibition [%] | Activity |
| --- | --- | --- |
| COc1cc(C2CC(=O)Oc3ccc4cc(C)ccc4c32)ccc1C (stereo not drawn) | 9.2 | – |
| CC(=O)c1ccc2c3c(ccc2c1)OC(=O)CC3c1ccccc1 (stereo not drawn) | 24 | – |
| O=C1CC(c2ccc(Cl)c(Cl)c2)c2c(ccc3cc(Br)ccc23)O1 (stereo not drawn) | 42.3 | – |
| Cc1ccc2c3c(ccc2c1)OC(=O)CC3c1ccc(-c2ccccc2)cc1 (stereo not drawn) | 28.3 | – |
| CC(=O)Nc1cccc(C2CC(=O)Oc3ccc4cc(C)ccc4c32)c1 (stereo not drawn) | 17.1 | – |
| CC(=O)Nc1cccc(-c2ccc3c4c(ccc3c2)OC(=O)CC4c2ccccc2)c1 (stereo not drawn) | 22.2 | – |
| Cc1ccc2c3c(ccc2c1)OC(=O)CC3c1cccc(O)c1 (stereo not drawn) | 15.4 | – |
| O=C1CCc2c(ccc3cc(Br)ccc23)O1 | – | inactive |
| O=C1CC(c2cccnc2)c2c(ccc3ccccc23)N1 (stereo not drawn) | – | inactive |
| O=C1CC(c2ccccc2)c2c(ccc3cc(O)ccc23)O1 (stereo not drawn) | 21.8 | – |
| O=C1CC(c2ccccc2)c2c(ccc3cc(-c4cccnc4)ccc23)O1 (stereo not drawn) | 18.4 | – |
| O=C1CC(c2ccccc2)c2c(ccc3cc(-c4cccc(O)c4)ccc23)O1 (stereo not drawn) | 37.5 | – |
| O=C1CC(c2ccc(Cl)cc2)c2c(ccc3cc(Br)ccc23)O1 (stereo not drawn) | 28.5 | – |
| O=C1CC(c2ccccc2)c2c(ccc3cc(-c4ccc(-c5ccccc5)cc4)ccc23)O1 (stereo not drawn) | 20.6 | – |
| COc1cc(C2CC(=O)Oc3ccc4cc(Br)ccc4c32)ccc1C (stereo not drawn) | 6.3 | – |
| O=C1CC(c2ccccc2)c2c(ccc3cc(-c4ccc5ccccc5c4)ccc23)O1 (stereo not drawn) | 15.1 | – |
| Cc1ccc2c3c(ccc2c1)OC(=O)CC3c1ccc(Cl)cc1 (stereo not drawn) | 26.7 | – |
| COc1ccccc1C1CC(=O)Oc2ccc3cc(Br)ccc3c21 (stereo not drawn) | 17.4 | – |
| CC(C)(C)c1ccc(C2CC(=O)Oc3ccc4cc(Br)ccc4c32)cc1 (stereo not drawn) | 46.8 | – |

Biological target: T2, NAD-dependent protein deacetylase sirtuin-2 (Homo sapiens)
Experiment: Inhibition of human recombinant Sirt2 expressed in Escherichia coli BL21 at 40 uM by fluorescent deacetylase assay
Outline: as §1

| Compound | Activity | inhibition [%] |
| --- | --- | --- |
| COc1ccc2ccc3c(c2c1)C(c1ccccc1)CC(=O)O3 (stereo not drawn) | inactive | – |
| O=C1CC(c2ccc(-c3ccccc3)cc2)c2c(ccc3ccccc23)N1 (stereo not drawn) | – | 4.2 |
| O=C1CC(c2ccc(F)cc2)c2c(ccc3ccccc23)N1 (stereo not drawn) | – | 16.9 |
| O=C1CC(Cc2ccccc2)c2c(ccc3cc(Br)ccc23)O1 (stereo not drawn) | – | 21.1 |
| O=C1CC(c2ccccc2)c2c(cc(Br)c3cc(Br)ccc23)O1 (stereo not drawn) | – | 9.6 |
| CCc1ccc2c3c(ccc2c1)OC(=O)CC3c1ccccc1 (stereo not drawn) | – | 25.6 |
| O=C1CC(c2ccccc2)c2c(ccc3cc(-c4ccccc4)ccc23)O1 (stereo not drawn) | – | 26.2 |
| N#Cc1ccc2c3c(ccc2c1)OC(=O)CC3c1ccccc1 (stereo not drawn) | – | 25.9 |
| O=C1CC(c2ccccc2)c2c(ccc3ccccc23)N1 (stereo not drawn) | – | 31.5 |
| NC(=O)c1ccc2c3c(ccc2c1)OC(=O)CC3c1ccccc1 (stereo not drawn) | inactive | – |
| O=C1CC(c2ccccc2)c2c(ccc3ccccc23)O1 (stereo not drawn) | – | 49.1 |

Tested on: MCF7
Experiment: Antiproliferative activity against human MCF7 cells by MTT assay
Type: functional
Outline: (§2)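 MCF-7 cells in RPMI-1640 with 10% FBS, L-glutamine and penicillin/streptomycin at 37 °C, 5% CO2; 5000 cells/well, compound or DMSO vehicle added 24 h after seeding, then 72 h exposure.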

| Compound | GI50 [µM] |
| --- | --- |
| Cc1ccc(C2CC(=O)Oc3ccc4cc(C)ccc4c32)cc1 (stereo not drawn) | 99 |
| Cc1ccc(C2CC(=O)Oc3ccc4cc(Br)ccc4c32)cc1 (stereo not drawn) | 43 |
| Cc1ccc([C@H]2CC(=O)Oc3ccc4cc(C)ccc4c32)cc1 | 84 |

Tested on: MCF7
Experiment: Growth inhibition of human MCF7 cells at 500 uM by MTT assay
Type: functional
Outline: as §2

| Compound | Inhibition [%] |
| --- | --- |
| Cc1ccc([C@@H]2CC(=O)Oc3ccc4cc(C)ccc4c32)cc1 | 74 |
| Cc1ccc2c3c(ccc2c1)OC(=O)CC3c1cccc(C(N)=O)c1 (stereo not drawn) | 64 |
| O=C1CC(c2ccccc2)c2c(ccc3cc(-c4ccccc4)ccc23)O1 (stereo not drawn) | 57 |

Tested on: MCF7
Experiment: Induction of tubulin hyperacetylation in human MCF7 cells at 100 uM by Western blot
Type: functional, cell-based
Outline: (§3)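 MCF-7 cells seeded at 500000/well, treated 24 h later with compound or DMSO for 8 h at 37 °C. PBS-washed cells lysed in Tris-HCl pH 7.5, EDTA, NaCl, 0.5% NP-40 plus protease inhibitors. Protein quantified by BCA before Western blotting.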

| Compound | Activity |
| --- | --- |
| Cc1ccc(C2CC(=O)Oc3ccc4cc(Br)ccc4c32)cc1 (stereo not drawn) | Active |
| Cc1ccc([C@H]2CC(=O)Oc3ccc4cc(C)ccc4c32)cc1 | Active |

Tested on: MCF7
Experiment: Induction of tubulin hyperacetylation in human MCF7 cells at 10 uM by Western blot
Type: functional, cell-based
Outline: as §3

| Compound | Activity |
| --- | --- |
| NC(=O)[C@H]1CCCCc2c1[nH]c1ccc(Cl)cc21 | Active |
| O=C(CCCCCCC(=O)Nc1ccccc1)NO | Active |

Biological target: T2, NAD-dependent protein deacetylase sirtuin-2 (Homo sapiens)
Experiment: Inhibition of human recombinant Sirt2 expressed in Escherichia coli BL21 at 100 uM by fluorescent deacetylase assay
Outline: as §1

| Compound | inhibition [%] |
| --- | --- |
| Cc1ccc([C@@H]2CC(=O)Oc3ccc4cc(C)ccc4c32)cc1 | 35.1 |
| Cc1ccc2c3c(ccc2c1)OC(=O)C[C@H]3c1ccccc1 | 41.8 |
